Results of several laboratories.
Target: Prostaglandin G/H synthase 2 (PTGS2, Homo sapiens, UniProt P35354)
Observed: enzyme activity
Action: inhibitor
One construct used (P35354 18-604): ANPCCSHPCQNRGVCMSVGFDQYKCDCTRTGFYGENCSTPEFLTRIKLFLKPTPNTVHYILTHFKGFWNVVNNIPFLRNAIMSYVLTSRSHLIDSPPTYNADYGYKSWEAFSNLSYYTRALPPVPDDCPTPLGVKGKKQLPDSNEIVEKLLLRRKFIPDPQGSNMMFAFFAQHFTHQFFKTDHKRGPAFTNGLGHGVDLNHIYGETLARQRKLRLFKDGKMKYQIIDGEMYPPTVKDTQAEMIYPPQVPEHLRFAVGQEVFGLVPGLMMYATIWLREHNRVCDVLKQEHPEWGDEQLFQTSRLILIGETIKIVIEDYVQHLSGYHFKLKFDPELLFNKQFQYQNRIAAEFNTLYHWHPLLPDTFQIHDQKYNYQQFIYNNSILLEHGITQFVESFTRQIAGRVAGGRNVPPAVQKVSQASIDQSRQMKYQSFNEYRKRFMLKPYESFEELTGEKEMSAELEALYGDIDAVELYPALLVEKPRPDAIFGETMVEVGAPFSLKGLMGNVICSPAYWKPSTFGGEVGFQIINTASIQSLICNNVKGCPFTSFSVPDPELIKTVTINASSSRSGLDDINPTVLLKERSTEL

| SMILES | assay | setting | measurement | value |
| --- | --- | --- | --- | --- |
| Clc1ccc2c(C3CCN(CCc4c[nH]c5ccccc45)CC3)c[nH]c2c1 | – | 10 µM | inhibition | 79% |
| O=C(Nc1cccnn1)N1CCN([C@@H]2CCOc3cc(C(F)(F)F)ccc32)CC1 | – | 20 µM | inhibition | -2% |
| COc1ccc(-c2ccc(N)cc2-c2nc3ccccc3s2)cc1 | absorbance | 10 µM | inhibition | 10.3% |
| c1ccc(C(NCCNC(c2ccccc2)c2ccccc2)c2ccccc2)cc1 | – | 10 µM | inhibition | 0% |
| Nc1ncc(-c2nc(N3CCOCC3)nc(N3CCOCC3)n2)c(C(F)F)n1 | – | 10 µM | remaining activity | 99% |
| Cc1ncc(C)n2nc(/C=C/c3nc(N4CCCC4)cc(N4CCOCC4)n3)nc12 | – | 10 µM | inhibition | 0% |
| Cc1ccc(-c2nc3ccccc3s2)c(-c2ccc(S(C)(=O)=O)cc2)c1 | absorbance | 10 µM | inhibition | 72% |
| COCc1c(-c2cc3cc(C)cc(OC)c3s2)c2c(N)ncnn2c1CN1CCNC(=O)C1 | – | 10 µM | inhibition | 6% |
| NS(=O)(=O)c1ccc(-c2ncccc2-c2nc3ccccc3s2)cc1 | absorbance | 10 µM | inhibition | 88.5% |
| C[C@H](C(=O)N[C@H]1COc2ccccc2[C@@H]1S(C)(=O)=O)c1ccc(F)cc1 | – | 10 µM | inhibition | -27% |
